This is an account of results in ChEMBL document CHEMBL1123595, “Synthesis and antilipolytic activities of quinolyl carbanilates and related analogues” (J Med Chem, 1987).

Experiment [1] is filed under the species Canis lupus familiaris. The experiment in a line: Percentage inhibition of free fatty acid liberation at 100 uM determined in canine myocardial lipase assay. The experiment is classed as functional. The method, boiled down: (§1)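 Lipases were extracted from washed canine heart membranes with buffer, heparin and a little Triton X-100. The reaction ran in an oil-water emulsion of triolein with [3H]triolein tracer, 50 mM Tris pH 6.8 and 0.5% BSA. Compound was at 100 µM (3.0% DMSO final), tested in duplicate. Released [3H]oleic acid was extracted into hexane, separated from triolein and scintillation counted.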

The species entered for experiment [2] is Rattus norvegicus. Description: Percent inhibition of adipocyte lipolysis in rat adipocyte assay was determined at 100 uM concentration. The format is functional. The essentials:
(§2)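 Abdominal fat pads from male rats (200–250 g) in Krebs-bicarbonate buffer gassed 95:5 O2/CO2, collagenase-digested 1 h at 37 °C, washed twice. Lipolysis stimulated with epinephrine (3 µM) plus methylisobutylxanthine (10 µM); compounds added from 20 mM DMSO or water stock (final DMSO 1%). Incubated 1 h at 37 °C under O2/CO2, stopped on ice. Medium glycerol measured by glycerol dehydrogenase (NAD to NADH).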

Experiment [3] can be described thus: (§3) Concentration required for inhibition of free fatty acid liberation in Canine myocardial lipase assay. The experiment is classed as tissue-based, Canis lupus familiaris, Myocardium.
For experiment [4], the species on record is Rattus norvegicus. Description: Concentration required for inhibition of adipocyte lipolysis in rat adipocyte assay was determined. The format is functional. The essentials: (§4)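 Abdominal fat pads from male rats (200–250 g) were collagenase-digested for 1 h at 37 °C in Krebs-bicarbonate buffer gassed with 95:5 O2/CO2, then washed twice. Cells were stimulated with epinephrine (3 µM) plus methylisobutylxanthine (10 µM). Compound was added from DMSO or water stock and incubated 1 h at 37 °C. The run was stopped on ice, and glycerol in the aqueous phase was measured by glycerol dehydrogenase (NAD→NADH).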

The species named for experiment [5] is Rattus norvegicus. The experiment in a line: Percent inhibition of adipocyte lipolysis in rat adipocyte assay was determined at 3 uM concentration. The experiment is classed as functional. The essentials:
as §2

Experiment [6] is described as follows: as §3. The experiment is classed as functional, tissue-based, Canis lupus familiaris, Myocardium.
Experiment [7] is filed under the species Rattus norvegicus. The experiment in a line: Percent inhibition of adipocyte lipolysis in rat adipocyte assay was determined at 200 uM concentration. The experiment is classed as functional. The method, boiled down: (§5)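 Rat adipocytes were prepared by collagenase digestion of abdominal fat pads from male rats (200–250 g) in gassed Krebs-bicarbonate buffer. Lipolysis was driven by 3 µM epinephrine plus 10 µM methylisobutylxanthine. Compound was added from a 20 mM DMSO or water stock to a final 200 µM (1% DMSO), then incubated 1 h at 37 °C under 95:5 O2/CO2. Released glycerol was quantified with glycerol dehydrogenase.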

Experiment [8] is filed under the species Canis lupus familiaris. Description: Percent inhibition of free fatty acid liberation at 100 uM was determined in Canine myocardial lipase assay. The method, boiled down: as §1
The species entered for experiment [9] is Rattus norvegicus. Description: Percent inhibition of adipocyte lipolysis in rat adipocyte assay was determined at 100 uM. The experiment is classed as functional. The essentials:
as §4

Experiment [10] is filed under the species Rattus norvegicus. The experiment in a line: Percent inhibition of adipocyte lipolysis in rat adipocyte assay was determined at 3 uM. The experiment is classed as functional. The method, boiled down:
as §2

The species named for experiment [11] is Rattus norvegicus. The experiment in a line: Concentration required for inhibition of adipocyte lipolysis in rat adipocyte assay was determined at 200 uM concentration. The format is functional. The method, boiled down:
as §5

The species named for experiment [12] is Rattus norvegicus. Description: Percent inhibition of adipocyte lipolysis in rat adiposite assay was determined at 3 uM concentration. The format is functional. The essentials: as §2
For experiment [13], the species on record is Rattus norvegicus. Description: Percent inhibition of adipocyte lipolysis in rat adipocyte assay was determined at 30 uM concentration. The experiment is classed as functional. The essentials: as §4
The species named for experiment [14] is Rattus norvegicus. The experiment in a line: Concentration required for inhibition of adipocyte lipolysis in rat adipocyte assay was determined at 3 uM concentration. The experiment is classed as functional. The essentials: as §2
For experiment [15], the species on record is Rattus norvegicus. Description: Inhibitory concentration (IC50) of adipocyte lipolysis in rat adipocyte assay was determined.

What is called inhibition is the change of the read-out against control, counted positive when it falls. Consider `COc1ccc(CCNC(=O)Oc2cccc3cccnc23)cc1`, for which the inhibition in the experiment listed under Canis lupus familiaris [1] came out at 70%. Further, 100 µM produced 98% inhibition in the experiment filed under Rattus norvegicus [2].
What is called IC50 is the point on the concentration scale where inhibition reaches its midpoint. As for `COc1ccccc1NC(=O)Oc1ccc2cccnc2c1`, the half-maximal inhibitory concentration (IC50) in [3] was 48 µM; in the experiment filed under Rattus norvegicus [4], 80 µM.
`O=C(Nc1ccccc1)Oc1cccc2cccnc12` returned an inhibition at 3 µM in the experiment filed under Rattus norvegicus [5] of 28%. Besides, the inhibition in the experiment listed under Canis lupus familiaris [1] amounted to 69%.
With `COc1ccc(NC(=O)Oc2cccc3ocnc23)cc1`, the IC50 in [6] is 7 µM; in the experiment filed under Rattus norvegicus [4] it was 2.4 µM.
`COc1ccc(NC(=O)Oc2ccc(S(=O)(=O)O)c3cccnc23)cc1` yielded an inhibition at 200 µM in the experiment listed under Rattus norvegicus [7] of 14%. Further, the inhibition in the experiment filed under Canis lupus familiaris [1] stood at 83%.
Take `COc1cccc(NC(=O)Oc2ccc3cccnc3c2)c1`: in the experiment listed under Canis lupus familiaris [8], the inhibition was 52%. Further, the inhibition at 200 µM in the experiment filed under Rattus norvegicus [7] came out at 25%.
For `COc1ccc(NC(=O)COc2cccc3cccnc23)cc1`, the inhibition in the experiment filed under Canis lupus familiaris [8] amounted to 7%. This compound also registered an inhibition at 100 µM in the experiment filed under Rattus norvegicus [9] of 26%.
For the compound `Cc1ccc2cccc(OC(=O)Nc3ccccc3)c2n1`, the inhibition at 3 µM in the experiment filed under Rattus norvegicus [5] was determined as 29%. In addition, in the experiment filed under Canis lupus familiaris [1], the inhibition came to 68%.
`O=C(Nc1cccc(Cl)c1)Oc1cccc2cccnc12` yielded an inhibition at 3 µM in the experiment filed under Rattus norvegicus [10] of 5%. In addition, in the experiment filed under Canis lupus familiaris [1], the inhibition amounted to 41%.
In the experiment filed under Rattus norvegicus [11], `Cc1ccccc1NC(=O)Oc1ccc2cccnc2c1` registered an inhibition at 200 µM of 20%. Besides, the inhibition in the experiment filed under Canis lupus familiaris [1] was 45%.
Consider `O=C(NCCCCCCNC(=O)ON=C1CCCCC1)ON=C1CCCCC1`, for which the half-inhibitory concentration (IC50) in [6] stood at 4 µM; in the experiment listed under Rattus norvegicus [4], 1 µM.
Regarding `CCOC(=O)c1ccc(NC(=O)Oc2ccc3cccnc3c2)cc1`, in the experiment listed under Canis lupus familiaris [8], the inhibition came out at 46%. This compound showed an inhibition at 200 µM in the experiment filed under Rattus norvegicus [7] of 18%.
In general, Inhibition refers to the change of the read-out against control, counted positive when it falls. Read a low Inhibition as a weak effect. The compound `Cc1ccc(NC(=O)Oc2cccc3cccnc23)cc1` yielded an Inhibition in the experiment filed under Rattus norvegicus [12] of 76%. In the experiment filed under Canis lupus familiaris [1], the inhibition came to 63%.
For `COc1ccccc1OC(=O)Nc1cccc2cccnc12`, the 50% inhibitory concentration (IC50) in experiment [3] came out at 20 µM; in the experiment listed under Rattus norvegicus [4], 30 µM.
Regarding `C[C@@H](NC(=O)Oc1cccc2cccnc12)c1ccccc1`, the midpoint of inhibition in the experiment filed under Rattus norvegicus [4], the IC50, lay at 35 µM. For the same compound, the inhibition in the experiment filed under Canis lupus familiaris [1] is 76%.
On to `O=C(Nc1ccccc1)Oc1c(Cl)cc(Cl)c2cccnc12`, for which the IC50 in experiment [6] was found to be 56 µM. The inhibition at 200 µM in the experiment filed under Rattus norvegicus [7] amounted to 28%.
Regarding `CC(NC(=O)Oc1cccc2cccnc12)c1ccccc1` (centres undefined), the inhibition in the experiment listed under Canis lupus familiaris [8] came to 74%. In the experiment filed under Rattus norvegicus [4], this compound came in with an IC50 of 35 µM.
In the case of `COc1ccccc1NC(=O)Oc1cccc2ncccc12`, the concentration for half-maximal inhibition (IC50) in experiment [6] turned out to be 48 µM. The compound further displayed an inhibition at 200 µM in the experiment filed under Rattus norvegicus [7] of 31%.
Take `Cc1ccc2cccc(OC(=O)Nc3ccc(Br)cc3)c2n1`: at 3 µM the inhibition in the experiment listed under Rattus norvegicus [5] was 5%. Also, in the experiment filed under Canis lupus familiaris [1], the inhibition worked out at 68%.
On to `COc1ccc(OC(=O)Nc2cccc3cccnc23)cc1`, for which the inhibition in the experiment listed under Canis lupus familiaris [8] came to 75%. The compound also gave an inhibition at 30 µM in the experiment listed under Rattus norvegicus [13] of 3%.
The compound `COc1ccc(C(=O)Oc2cccc3cccnc23)cc1` yielded an inhibition at 200 µM in the experiment listed under Rattus norvegicus [7] of 49%. The inhibition in the experiment filed under Canis lupus familiaris [1] was 13%.
On to `O=C(Nc1ccc(Cl)cc1)Oc1cccc2cccnc12`, for which the inhibition at 3 µM in the experiment listed under Rattus norvegicus [5] amounted to 52%. In the experiment filed under Canis lupus familiaris [1], the inhibition worked out at 58%.
Regarding `COc1cccc(NC(=O)Oc2cccc3cccnc23)c1`, the half-maximal inhibitory concentration (IC50) in [6] was determined as 18 µM; in the experiment listed under Rattus norvegicus [4], 7 µM.
On to `O=C(Nc1ccccc1Cl)Oc1ccc2cccnc2c1`, for which the inhibition in the experiment filed under Canis lupus familiaris [1] turned out to be 6%.
Still for that read-out and setting: for `O=C(Nc1ccccc1Cl)Oc1cccc2cccnc12` the value was 1%.
`COc1ccc(NC(=O)Oc2cccc3ccc(C)nc23)cc1`: half-maximal inhibition in the experiment listed under Rattus norvegicus [4] (IC50) required 0.2 µM. Moreover, the inhibition in the experiment filed under Canis lupus familiaris [1] was 68%.
For the compound `COc1ccc(CC(=O)Oc2cccc3cccnc23)cc1`, the inhibition in the experiment filed under Canis lupus familiaris [1] worked out at 0%. At 100 µM the inhibition in the experiment filed under Rattus norvegicus [2] was 74%.
In the case of `O=C(Nc1ccccc1C(F)(F)F)Oc1ccc2cccnc2c1`, in the experiment listed under Canis lupus familiaris [1], the inhibition stood at 12%.
In the case of `COc1ccc(NC(=O)Oc2cccc3ncccc23)cc1`, the inhibition in the experiment filed under Canis lupus familiaris [8] was 63%. Besides, the inhibition at 30 µM in the experiment filed under Rattus norvegicus [13] came out at 1%.
Turning to `COc1ccc(OC)c(NC(=O)Oc2cccc3cccnc23)c1`, the IC50 in experiment [6] stood at 48 µM; in the experiment listed under Rattus norvegicus [4], 10 µM.
`O=C(Nc1ccccc1)Oc1ccc(Cl)c2cccnc12`: the inhibition at 3 µM in the experiment listed under Rattus norvegicus [5] is 4%. For the same compound, the inhibition in the experiment listed under Canis lupus familiaris [1] turned out to be 69%.
Take `Cc1ccccc1NC(=O)Oc1cccc2cccnc12`: the inhibition in the experiment filed under Canis lupus familiaris [1] was found to be 7%. Further, the inhibition at 3 µM in the experiment filed under Rattus norvegicus [14] is 40%.
On to `O=C(Nc1cccc(C(F)(F)F)c1)Oc1cccc2cccnc12`, for which the inhibition in the experiment filed under Canis lupus familiaris [1] was found to be 56%. The inhibition at 3 µM in the experiment listed under Rattus norvegicus [14] turned out to be 7%.
As to `COc1ccc(NC(=O)Oc2ccc3ncccc3c2)cc1`, in the experiment filed under Canis lupus familiaris [8], the inhibition amounted to 64%. The inhibition at 30 µM in the experiment filed under Rattus norvegicus [13] is 8%.
As for `COc1ccc(NC(=O)Oc2cccc3cccnc23)cc1`, the half-inhibitory concentration (IC50) stood at 17 µM in [6] and 0.1 µM in the experiment filed under Rattus norvegicus [15].
For the compound `CCOC(=O)c1ccc(NC(=O)Oc2cccc3cccnc23)cc1`, the inhibition at 200 µM in the experiment listed under Rattus norvegicus [7] was 44%. For the same compound, the half-inhibitory concentration (IC50) in experiment [3] is 200 µM.
`COc1ccc(NC(=O)Oc2ccc3cccnc3c2)cc1`: the inhibition at 30 µM in the experiment listed under Rattus norvegicus [13] was determined as 0%. In the experiment filed under Canis lupus familiaris [1], the inhibition was found to be 60%.
`COc1ccc(CNC(=O)Oc2cccc3cccnc23)cc1`: the IC50 in the experiment filed under Rattus norvegicus [4] stood at 5.8 µM. The inhibition in the experiment filed under Canis lupus familiaris [1] worked out at 72%.
As to `Cc1cccc(NC(=O)Oc2cccc3cccnc23)c1`, the Inhibition in the experiment listed under Rattus norvegicus [12] was found to be 84%. Also, the inhibition in the experiment listed under Canis lupus familiaris [1] was determined as 64%.
`COc1ccccc1NC(=O)Oc1cccc2cccnc12`: the figures for the IC50 (in experiment [3]; in the experiment filed under Rattus norvegicus [4]) were 40 µM and 7 µM, respectively.
As to `COc1ccc(NC(=O)Oc2cccc3cccnc23)c(OC)c1`, the inhibition in the experiment listed under Canis lupus familiaris [1] stood at 65%. This compound registered an IC50 in the experiment filed under Rattus norvegicus [14] of 0.2 µM.
As for `O=C(Nc1ccc(Br)cc1)Oc1cccc2cccnc12`, the IC50 in experiment [6] is 80 µM. This compound also gave an inhibition at 3 µM in the experiment listed under Rattus norvegicus [5] of 5%.
For the compound `O=C(O)c1cccnc1` [NIACIN], the IC50 in experiment [3] is 13 µM.
For `Cc1cnc(C(=O)O)c[n+]1[O-]` [ACIPIMOX], the half-inhibitory concentration (IC50) in experiment [6] was 39 µM.
As for `COc1ccccc1NC(=O)Oc1ccc2ncccc2c1`, the half-inhibitory concentration (IC50) in experiment [3] was found to be 42 µM; in the experiment filed under Rattus norvegicus [4] it was 30 µM.
`COc1ccccc1NC(=O)Nc1cccc2cccnc12` gave an inhibition at 200 µM in the experiment listed under Rattus norvegicus [7] of 4%. Besides, the 50% inhibitory concentration (IC50) in [3] was found to be 73 µM.
Regarding `COc1ccc(CCNC(=O)Oc2ccc3cccnc3c2)cc1`, the inhibition in the experiment filed under Canis lupus familiaris [1] worked out at 97%. The compound further showed an inhibition at 100 µM in the experiment listed under Rattus norvegicus [2] of 84%.
